Source: the RNAGym collection of RNA variant scans (doi:10.1126/science.aae0568)
Fewer inactive variants are shown than the library holds.

B1: tRNA (parent)
chain: GUUCCGUUGGCGUAAUGGUAACGCGUCUCCCUCCUAAGGAGAAGACUGCGGGUUCGAGUCCCGUACGGAACG

Variants of: B1
Test: yeast fitness relative to wild type (ratio to wild type); higher = fitter; tRNA-Arg(CCU), competitive growth, 37 C, YPD
Procedure, shortened: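 Amplicons of the tRNA-Arg(CCU) gene were sequenced, 100-nucleotide paired-end, from the start population and from each end population of a pooled yeast competition. The competition, in six parallel replicates, lasted 24 hours in YPD at 37°C. Fitness relative to wild type was calculated from changes in genotype frequencies. Genotypes had to have ≥ 100 starting reads, and estimates < 0.5 were set to 0.5.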

Variant | yeast fitness
GUUCCGUUGGCGUAAUGGUAACGCCUCUCCCUCCUAAGGAGAAGACUGCGGGUUCGAGUCCCGUACAGAACG | 1.01
GUUCCGUUGGCGUAAUGGUAACGCGACUCCCUCCUAAGGAGCAGGCUGUGGGUUCGAGUCCCGUACGGAACG | ≤ 0.5
GUUCCGUUGGCGUAAUGGUAACGCUUCUCCCUCCUAAGGAGAAGACUGCGGGUUCGAGUCCCGUUCGGAACG | 1.02
GUUCCGUUGGCGUAAUGGUAACGCGACUCCCUCCUAAGGGGAAGACUGCGGGUUCGACUCCCGUACUGAACG | 0.556
GUUCCGUUGGCGUAAUGGUAACGCCUCUCCCGCCUAAGGAGAAGACUGCGGGUUCGAGUCCCGUACGGAACG | 0.655
GUUCCGUUGGCGUAAUGGUAACGCCUCUCCCCCCUAAGGAGAAGACUGCGGGUUCGAGUCCCGUACGGAACG | 0.948
GUUCCGUUGGCGUAAUGGUAACGCCUCUCCCUCCUAAGGAGAAGACUGCCGGUUCAAAUCCCGUACGGAACG | ≤ 0.5
GUUCCGUUGGCGUAAUGGUAACGCCUCUCCCUCCUAAGGAGAAGACUGCGGGUUCGACUCCCGUUCGGAACG | 0.928
GUUCCGUUGGCGUAAUGGUAACGCGACUCCCUCCUAAGGAGAGGACUGCGGGUUCGAGUCCCGUACGGCACG | 0.649
GUUCCGUUGGCGUAAUGGUAACGCGACUCCCUCCUAAGGAGACGACUGCGGGUUCGAGUCCCGUACGGAACG | 0.966
GUUCCGUUGGCGUAAUGGUAACGCCUCUCCCUCCUAAGGAGAACACUGUGGGUUCGAGUCCCGUACGGAACG | 0.505
GUUCCGUUGGCGUAAUGGUAACGCGACUCCCUCCUAAGGAGAAGACUGCGGGUUCGCGUCCCGUACGGAACG | 0.64
GUUCCGUUGGCGUAAUGGUAACGCGACUCCCUCCUUAGGAGAAGACUGCGGGUUCGAGUCCCGUACGGAACG | 0.606
GUUCCGUUGGCGUAAUGGUAACGCGACUCCCUCCUAAGGAGAAGACUGCGGGUUCGAGUCCCGUACGGAGCG | 0.924
GUUCCGUUGGCGUAAUGGUAACGCGACUCCCUCCUACGGAGAAGACUGUGGGUUCAAGUCCCGUACGGAACG | ≤ 0.5
GUUCCGUUGGCGUAAUGGUAACGCCUCUCCCGCCUAAAGAGAAGACUGCGGGUUCGAGUCUCGUACGGAACG | ≤ 0.5
GUUCCGUUGGCGUAAUGGUAACGCUUCUCCCUCCUUAGGAGAAGACUGCGGGUUCGAGUCUCGUACGGAACG | ≤ 0.5
GUUCCGUUGGCGUAAUGGUAACGCUUCUCCCCCCUUAGGAGAAGACUGCGGGUUCCAGUCCCGUCCGGAACG | ≤ 0.5
GUUCCGUUGGCGUAAUGGUAACGCCUCUCCCUCCUAAGGAGAAGACUGCGGAUUCGAGUCCCGUACGGAACG | 0.748
GUUCCGUUGGCGUAAUGGUAACGCCUCUCCCUCCUAAGGAGAAGACUGCGGGUUCGAGUCCCAUACGGAACG | 0.955
GUUCCGUUGGCGUAAUGGUAACGCCUCCCCCUCCUAAGGAGAAGACUGCGGGUUCGAGUCCCGUACGGAACG | 0.79
GUUCCGUUGGCGUAAUGGUAACGCCUCUCCCUCCUAAGGACAAGAUUGCGGGUUCGAGUCCCGUAUGGAACG | ≤ 0.5
GUUCCGUUGGCGUAAUGGUAACGCCUCCCCCUCCUAAGGAGAAGACUGCGGGUUCGAGUCCCGUACGGGCCG | ≤ 0.5
GUUCCGUUGGCGUAAUGGUAACGCCUCUCCCUCCUAAGGAGAAGACUGCGAGUUCGAGUCCCGUACGGAACG | 1.01
GUUCCGUUGGCGUAAUGGUAACGCGACUCCCUCCUAAGGCGAAGACUGCGGGUACGAGUCCCGUACGGAACG | ≤ 0.5

Variant | yeast fitness
GUUCCGUUGGCGUAAUGGUAACGCGAUUCCCUCCUAAGGAGAAGACUGCGGGUUCGAGUCCCGUGCGGGACG | 0.669
GUUCCGUUGGCGUAAUGGUAACGCGACUCCCUCCUAAGGAGGAGACCGCGGGUUCGAGUCCCAUACGGAACG | 0.519
GUUCCGUUGGCGUAAUGGUAACGCCUCUCCCUCCUAAGGACAAGACUGCGGGUUCGAGUCCCGUACGGACCG | 0.559
GUUCCGUUGGCGUAAUGGUAACGCUUCUCCCUCCUAAGGAGAAGACUGCGGGUUCGAGUCCCGAACGGAACG | 0.687
GUUCCGUUGGCGUAAUGGUAACGCGACUCCCUCCUAAGGCGAAGACUGCGGGUUCGAGUCCCGUAAGGAACG | ≤ 0.5
GUUCCGUUGGCGUAAUGGUAACGCGACUCCCUCCUAGGGAGAAGACUGCGGGUUCGAGUCCCGAACGGAACG | ≤ 0.5
GUUCCGUUGGCGUAAUGGUAACGCUUCUGCCUCCUAAGGAGCAGACUGCGGGUUCGAGUCCCGUAUAGAACG | ≤ 0.5
GUUCCGUUGGCGUAAUGGUAACGCGACUCCCUCCUAAGGAGAUGACUGCGGGUUCGAGUCCCGUUCGGAACG | 0.618
GUUCCGUUGGCGUAAUGGUAACGCGACUCCCUCCUAAGGGGAAGACUGCGGGUUCGAGUCCCGUACGGAACG | 0.657
GUUCCGUUGGCGUAAUGGUAACGCGACUCCCUCCUAAGGAGAAGACUGCGGGUUCGCGUCCCGUACGGAUCG | ≤ 0.5
GUUCCGUUGGCGUAAUGGUAACGCCUCCCCCUCCUAAGGAGAAGACUGCGGGUUCGAGUCCCGUACGGACCG | 0.563
GUUCCGUUGGCGUAAUGGUAACGCGACUCCCUCCUAAGGAGAAGACUGCGGGUUCGCGUCCCGUACAGUACG | 0.58
GUUCCGUUGGCGUAAUGGUAACGCCGCUCCCUCCUAAGGAGAAGAGUGCGAGUUCGAGUCCCGUACGGAUCG | ≤ 0.5
GUUCCGUUGGCGUAAUGGUAACGCGAAACCCUCUUAAGGAGAAGACUGCGGGUUCGAGUCCCGUACGACACG | 0.534
GUUCCGUUGGCGUAAUGGUAACGCCUCUCCCUCCUAAGGAGAAGACUACGGGUUCGAGUCCCGUACGAAACG | 0.564
GUUCCGUUGGCGUAAUGGUAACGCGACUGCCUCCUAAGGAGAGGUCUGCGGGUUCGAGUCCCGUACGGAACG | ≤ 0.5
GUUCCGUUGGCGUAAUGGUAACGCGACUCCCUCCUAAGGAGGAGACUCCGGGUUCGAGUCCGGUACGGAACG | ≤ 0.5
GUUCCGUUGGCGUAAUGGUAACGCCUCUCCCUCCUAAGGACAAGACUGCGGGUUCGAGUCCCGUACGGAACG | 0.625
GUUCCGUUGGCGUAAUGGUAACGCGACUCCCUCCUAAGGAGAAGACUGCGGGUUCGAGUCCCGUCCGGAACG | 0.946
GUUCCGUUGGCGUAAUGGUAACGCGAUUACCUCCUAAGGAGAAGACUGCGGGUUCGAGUCCCGUGCGCAACG | ≤ 0.5
GUUCCGUUGGCGUAAUGGUAACGCUUCUCCCUCCUUAGGAGAAGACUGCGGGUUCCAGUCCCGUCUGGAACG | ≤ 0.5
GUUCCGUUGGCGUAAUGGUAACGCUUCUCACUCCUAAGGAGAAGAAUGCGGGUUCGAGUCCCGUACGGAACG | 0.581
GUUCCGUUGGCGUAAUGGUAACGCCUCCCCCUCCUAAGGAGAAGACUGCGGGUUCGAGUCCUGUACGGACCG | ≤ 0.5
GUUCCGUUGGCGUAAUGGUAACGCCUCUCCCUCCUAAGGAGAAAACUGCGGGUUCGAGUCCCGUACGGAACG | 0.97
GUUCCGUUGGCGUAAUGGUAACGCGACUCCCUCCUAAGGAGAAGACUGCGGGUUCGGGUUCCGUACGGAACG | ≤ 0.5

Variant | yeast fitness
GUUCCGUUGGCGUAAUGGUAACGCCACUCCCUCCCAAGGAGAAGACUGCGGGUUCGAGUCCCGUACGGAACG | ≤ 0.5
GUUCCGUUGGCGUAAUGGUAACGCCGCUCCCUCCUAAGGAGAAGAGUGCGGGUUCGAGUCCGGUACGGAACG | ≤ 0.5
GUUCCGUUGGCGUAAUGGUAACGCGACUCCCUCCUAAGGAGAAGUCUGCGGGUUCGAGUCCCGUACGGAACG | 1.03
GUUCCGUUGGCGUAAUGGUAACGCUUCUCCCUCCUUAGGAGAAGACUGCGGGUUCCAGUCCCGUACGGAACG | ≤ 0.5
GUUCCGUUGGCGUAAUGGUAACGCCUCUCCCUCCUAAGGAGAAGACUGCAGGUUCGAGUCCCGUACGGAACG | 1
GUUCCGUUGGCGUAAUGGUAACGCGACUCCCUCCUAAGGAGCAGACUGCGGGUUCGAGUCCCGUACGGAACG | 0.97
GUUCCGUUGGCGUAAUGGUAACGCGACUCCCUCCUAAGGAGGAGACUGCGGGUUCGAGUCCCGUACGGAACG | 0.891
GUUCCGUUGGCGUAAUGGUAACGCCUCUCCCUCCUAAGGACUAGACUGAGGGUUCGAGUCCCGUACGGAACG | ≤ 0.5
GUUCCGUUGGCGUAAUGGUAACGCCUCUCCCUCCUAAGCAGAAGACUGCGGCUUCGACUCCCGUACGGAACG | ≤ 0.5
GUUCCGUUGGCGUAAUGGUAACGCGAUUCCCUCCUAAGGAGAAGACUGCGGGUUCGAGUCCCGUGCGGAACG | 1
GUUCCGUUGGCGUAAUGGUAACGCCUCUCCCUCCUAAGGACAAGACUCCGGGUUCGAGUCCCGUACGGAACG | ≤ 0.5
GUUCCGUUGGCGUAAUGGUAACGCGAAACCCUCUUAAGGAGAAGACUGCGGGUUCGAGUCCCGUACGGAACG | ≤ 0.5
GUUCCGUUGGCGUAAUGGUAACGCGACUCCCUCCUAAGGAGAAGGCUGCGGGUUCGAGUCCCGUAGUGAACG | ≤ 0.5
GUUCCGUUGGCGUAAUGGUAACGCUUCUGCCUCCUAAGGAGCAGACUGCGGGUUCGAGUCCCGUACGGAACG | ≤ 0.5
GUUCCGUUGGCGUAAUGGUAACGCCUCUCCCUCCUAAGGAGAAGACUGCGGGUGCGAGUCCCGUACGGAACG | 0.581
GUUCCGUUGGCGUAAUGGUAACGCCUCUCCCUCCUAAGGAGAAGACUGCGGGCUCGAGUCCCGUCCGGAACG | 0.697
GUUCCGUUGGCGUAAUGGUAACGCGACUCCCUCCUAAGGAGAAGACUGCGGGUUCGCGUCGCGUACAGUACG | ≤ 0.5
GUUCCGUUGGCGUAAUGGUAACGCGACUCCCUCCUAAGGAGCAGACUGUGGGUUCGAGUGCCGCAAGGAACG | ≤ 0.5
GUUCCGUUGGCGUAAUGGUAACGCCACUCCCUCCUAAGGAGAAGACUGCGGGUUCGAGUCACGUACGGAACG | ≤ 0.5
GUUCCGUUGGCGUAAUGGUAACGCCUCUCCCUCCUAAGGAGAAGACUACGGGUUCGAGUCCCGUACGGAACG | 0.951
GUUCCGUUGGCGUAAUGGUAACGCGACUCCCUCCUUAGGAGAAGACUGAGGGUUCGAGUCCCGUACGGAACG | ≤ 0.5
GUUCCGUUGGCGUAAUGGUAACGCGAUUCCCUCCUAAGGAGAAGACUGCGGGUUCGAGUCCCGUACGGAACG | 0.919
GUUCCGUUGGCGUAAUGGUAACGCGACUCCCUCCUAAGGUGAAGACUGCGGGUUCGAGUCUCGUACGGAACG | 0.656
GUUCCGUUGGCGUAAUGGUAACGCCUCUCCCUCCUAAGGAGAAGACUACGGGUUCGAGUCCCAUACGGGACG | ≤ 0.5
GUUCCGUUGGCGUAAUGGUAACGCCUCUCCCUCCUAAGGAGAAGACUGCGAGUUCGAGUCCCGUGCGGAACG | 0.742
